Data reported in ChEMBL document CHEMBL1121744, “Synthesis and antihypertensive activity of a series of 8-substituted 1-oxa-3,8-diazaspiro[4.5]decan-2-ones” (J Med Chem, 1981).

Columns and labels:
Rattus norvegicus [1] = assay: Antihypertensive activity as percentage fall in systolic blood pressure in spontaneously hypertensive rats after a period of 1 hr for a dose of 50 mg/kg; format: functional, Artery
In short: (§1)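 Male Okamoto-Aoki SHR, trained, in groups of four matched for mean systolic pressure; one group per run received water vehicle. Oral dosing in water (0.1 mL per 10 g) on two consecutive mornings. After the day-2 dose, rats were restrained at 30.0 ± 1.0 °C. Systolic pressure was read by tail cuff (inflated to 300 mmHg, first pulse) at 1–4 h. % fall is versus the untreated control group, by 1-tail t test (p ≤ 0.05).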

Rattus norvegicus [2] = assay: Percentage fall in systolic blood pressure in spontaneously hypertensive rats after 3 h following 50 mg/kg p.o.; format: functional, Artery; conditions: route oral; in short: as §1
Rattus norvegicus [3] = assay: Percentage fall in systolic blood pressure in spontaneously hypertensive rats after 2 hr following 50 mg/kg p.o.; format: functional, Artery; conditions: route oral; in short: as §1
Canis familiaris [4] = assay: Change in mean arterial pressure in anesthetized dogs for a dose of 0.1 mg/kg; format: functional, Canis lupus familiaris, Artery
In short: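 Dogs anesthetized with sodium pentobarbital (35 mg/kg iv), femoral artery cannulated for pressure, ECG-triggered heart rate, femoral vein for dosing. Rising iv doses were given 90 min apart, and each dose is the full dose, not cumulative. Value is the maximal mean arterial pressure change 10–15 min after each dose, two dogs per compound, ±3 mmHg. Saline served as control.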

Rattus norvegicus [5] = assay: Antihypertensive activity as percentage fall in systolic blood pressure in spontaneously hypertensive rats after a period of 4 hr for a dose of 50 mg/kg po; format: functional, Artery; in short: as §1
Canis familiaris [6] = assay: Percent inhibition of the pressor responses to 1 ug/kg iv Epinephrine in pentobarbital-anesthetized dogs for a dose of 1 mg/kg; format: functional; conditions: Canis lupus familiaris
In short: (§2)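 Pentobarbital-anesthetized dogs (35 mg/kg iv) with femoral arterial pressure recording. Epinephrine (1 μg/kg), norepinephrine (0.75 μg/kg) and phenylephrine (7.5 μg/kg) iv challenges were given about every 10 min before and after rising iv test doses, which were spaced 90 min apart. Value is % inhibition of the pressor response.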

[7] = Distribution coefficient between 1-Octanol and phosphate buffer at pH7.4; format: physicochemical; conditions: 1-octanol/phosphate buffer, pH 7.4
In short: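 Octanol/buffer distribution measured at pH 7.4 in phosphate with sodium chloride. Either HPLC (0.004 M) or shake flask.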

[8] = target: T1, Adrenergic receptor alpha-1 (Rattus norvegicus, UniProt P15823+P23944+P43140); assay: Antagonistic potency of compound for Alpha-1 adrenergic receptor; format: functional
T1 sequence (P15823 whole entry): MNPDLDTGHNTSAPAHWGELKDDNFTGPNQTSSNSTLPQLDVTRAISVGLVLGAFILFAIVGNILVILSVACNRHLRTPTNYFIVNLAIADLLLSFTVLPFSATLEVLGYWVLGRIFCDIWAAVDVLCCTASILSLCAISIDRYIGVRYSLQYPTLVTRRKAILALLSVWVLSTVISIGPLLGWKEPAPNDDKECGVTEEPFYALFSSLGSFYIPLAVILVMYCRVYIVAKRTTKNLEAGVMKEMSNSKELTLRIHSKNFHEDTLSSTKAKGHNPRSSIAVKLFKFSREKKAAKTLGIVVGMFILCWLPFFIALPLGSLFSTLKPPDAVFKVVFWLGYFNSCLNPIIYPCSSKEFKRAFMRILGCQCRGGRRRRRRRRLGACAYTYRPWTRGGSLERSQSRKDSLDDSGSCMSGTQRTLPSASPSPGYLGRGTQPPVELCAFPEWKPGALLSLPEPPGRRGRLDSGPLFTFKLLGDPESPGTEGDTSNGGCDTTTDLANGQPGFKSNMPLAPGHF
T1 sequence (P23944 whole entry): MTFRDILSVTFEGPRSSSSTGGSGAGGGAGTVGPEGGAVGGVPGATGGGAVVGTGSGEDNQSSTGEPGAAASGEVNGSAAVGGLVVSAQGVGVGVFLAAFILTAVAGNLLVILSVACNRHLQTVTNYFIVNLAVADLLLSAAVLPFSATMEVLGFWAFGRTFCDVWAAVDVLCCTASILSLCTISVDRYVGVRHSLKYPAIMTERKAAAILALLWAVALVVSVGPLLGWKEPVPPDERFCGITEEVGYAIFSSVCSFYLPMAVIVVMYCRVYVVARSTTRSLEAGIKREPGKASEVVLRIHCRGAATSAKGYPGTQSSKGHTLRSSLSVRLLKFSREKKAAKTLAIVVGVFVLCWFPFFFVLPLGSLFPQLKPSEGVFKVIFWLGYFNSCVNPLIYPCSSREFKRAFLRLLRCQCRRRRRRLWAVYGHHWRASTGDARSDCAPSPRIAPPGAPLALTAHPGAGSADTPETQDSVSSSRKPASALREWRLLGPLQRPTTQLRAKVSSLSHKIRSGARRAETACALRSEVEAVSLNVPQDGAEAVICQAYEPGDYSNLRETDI
T1 sequence (P43140 whole entry): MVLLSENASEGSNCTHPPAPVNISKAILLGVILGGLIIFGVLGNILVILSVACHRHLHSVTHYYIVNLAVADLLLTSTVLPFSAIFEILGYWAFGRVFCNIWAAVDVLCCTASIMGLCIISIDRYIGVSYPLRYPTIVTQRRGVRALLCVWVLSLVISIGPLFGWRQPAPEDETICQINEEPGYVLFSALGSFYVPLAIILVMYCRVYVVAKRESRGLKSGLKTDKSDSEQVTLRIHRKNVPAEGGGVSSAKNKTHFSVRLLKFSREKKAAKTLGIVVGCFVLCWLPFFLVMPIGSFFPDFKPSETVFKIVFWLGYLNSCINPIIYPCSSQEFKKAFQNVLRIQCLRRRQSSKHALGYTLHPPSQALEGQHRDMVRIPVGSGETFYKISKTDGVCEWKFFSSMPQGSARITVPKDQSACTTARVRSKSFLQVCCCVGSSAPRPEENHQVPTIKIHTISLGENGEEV

Canis familiaris [9] = assay: Percent inhibition of the pressor responses to 7.5 ug/kg iv phenylephrine in pentobarbital-anesthetized dogs for a dose of 0.1 mg/kg; format: functional; conditions: Canis lupus familiaris; in short: as §2
Canis familiaris [10] = assay: Percent inhibition of the pressor responses to 7.5 ug/kg iv phenylephrine in pentobarbital-anesthetized dogs for a dose of 1 mg/kg; format: functional; conditions: Canis lupus familiaris; in short: as §2

| Compound | Decrease in blood pressure (Rattus norvegicus [1]) [%] | Decrease in blood pressure (Rattus norvegicus [2]) [%] | Decrease in blood pressure (Rattus norvegicus [3]) [%] | MAP (Canis familiaris [4]) [mmHg] | Decrease in blood pressure (Rattus norvegicus [5]) [%] | inhibition in vivo at 1 mg/kg (Canis familiaris [6]) [%] | logD [7] | pA2 [8] | inhibition in vivo at 0.1 mg/kg (Canis familiaris [9]) [%] | inhibition in vivo at 1 mg/kg (Canis familiaris [10]) [%] |
| --- | --- | --- | --- | --- | --- | --- | --- | --- | --- | --- |
| O=C1NCC2(CCN(CCc3c[nH]c4ccccc34)CC2)O1 | 16 | 7 | 10 | -2 | 8 | > 100 | 1.45 | 5.5 | 17 | 84 |
| CN1CC2(CCN(CC(O)C3COc4ccccc4O3)CC2)OC1=O (stereo not given) | 28 | 14 | 31 | 4 | 16 | > 100 | 1.43 | 4.5 | 0 | 44 |
